SKKanGAS inh: blocks kanamycin growth of S. pyogenes SKKanGAS strain. BacTiter-Glo, 6 h. inhibition, % at 7.5 µM. actives 1.3% (n = 300,000);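 active = mean replicate score, as percent of positive control median, at least 50; inconclusive = mean below 50 but one replicate at or above 50; inactive = mean and every replicate below 50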;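 note: strain carries kanamycin resistance gene driven by streptokinase promoter and grows in 40 µg/ml kanamycin; loss of luminescence reflects streptokinase promoter inhibition or plain growth inhibition; 0% = median of DMSO wells and 100% = positive control at its reference dose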
CSC inhib: blocks cancer stem cells; inhibition, % at 7.5 µM; actives 1.1% (n = 300,000); cancer stem cell-like cells viability, luminescence; in the data active = inhibition above about 75%; inconclusive = no clear call, values can overlap the other calls; tested in HMLE shEcad cells
T cruzi inh: T. cruzi replication inhibition; T. cruzi beta-gal in NIH3T3, luminescence, 90 h; AID 1885; actives 1.4% (n = 300,000); inhibition, % (concentration not given with the values);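 active = mean inhibition across valid replicates above about 55%, limit read from the data; inconclusive = mean below that limit but half or more replicates reach it; inactive = mean below it, under half of replicates reach it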;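 note: signal also drops with host cell toxicity which is not excluded here; 0% = plate median of DMSO wells and 100% = zero luminescence signal; higher percent means less beta-gal luminescence so fewer parasites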
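compound dosing = single 50 nL compound addition per well in DMSO | material = NIH/3T3 host cells with β-galactosidase reporter T. cruzi | input = 5,000 host fibroblasts per well | timing = ≥90 h infection period, 3 h prior cell attachment | read-out basis = percent inhibition of parasite-derived β-gal signal | detection = GalScreen β-gal luminescence, detergent lysis, 60 min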
Mdm2 MdmX PPI: disrupts the human Mdm2-MdmX interaction | O15151+Q00987 | SaOS-2 split-luciferase Mdm2/MdmX complementation, luminescence | inhibition, % at 8 µM | actives 3% (n = 330,000);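 active = inhibition of at least 50% at 8 µM in the primary screen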
Target sequence (O15151 whole entry, looked up): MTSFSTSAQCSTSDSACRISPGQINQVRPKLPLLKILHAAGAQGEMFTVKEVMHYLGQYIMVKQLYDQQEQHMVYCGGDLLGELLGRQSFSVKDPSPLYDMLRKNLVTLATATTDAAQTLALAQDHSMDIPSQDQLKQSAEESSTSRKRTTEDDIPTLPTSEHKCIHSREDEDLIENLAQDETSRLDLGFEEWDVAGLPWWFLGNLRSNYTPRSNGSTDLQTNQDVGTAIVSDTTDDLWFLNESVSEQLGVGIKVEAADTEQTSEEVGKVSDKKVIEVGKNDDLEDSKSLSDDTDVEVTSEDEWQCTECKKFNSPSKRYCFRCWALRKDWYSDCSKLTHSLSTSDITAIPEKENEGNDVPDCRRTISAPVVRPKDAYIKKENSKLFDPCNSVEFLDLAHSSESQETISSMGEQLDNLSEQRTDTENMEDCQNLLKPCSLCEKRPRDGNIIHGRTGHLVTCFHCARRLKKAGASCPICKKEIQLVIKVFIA
Target sequence (Q00987 whole entry, looked up): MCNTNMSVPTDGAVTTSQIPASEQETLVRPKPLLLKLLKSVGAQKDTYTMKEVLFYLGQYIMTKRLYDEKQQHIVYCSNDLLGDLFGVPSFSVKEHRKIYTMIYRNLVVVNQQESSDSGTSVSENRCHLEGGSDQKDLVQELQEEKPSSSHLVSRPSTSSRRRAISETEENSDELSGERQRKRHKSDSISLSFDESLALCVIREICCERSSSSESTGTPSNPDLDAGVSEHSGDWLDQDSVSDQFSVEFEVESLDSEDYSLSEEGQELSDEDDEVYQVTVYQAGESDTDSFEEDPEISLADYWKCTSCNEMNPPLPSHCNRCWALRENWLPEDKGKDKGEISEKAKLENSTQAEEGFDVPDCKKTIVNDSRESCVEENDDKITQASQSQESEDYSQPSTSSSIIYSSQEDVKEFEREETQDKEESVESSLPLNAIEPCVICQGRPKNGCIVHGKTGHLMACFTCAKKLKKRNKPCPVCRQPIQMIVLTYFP
aSyn UTR inh: 5' untranslated region of α-synuclein, MLPCN primary screen; AID 1813; inhibition, % (tested at 7.5 µM); actives 0.82% (n = 300,000); alpha-synuclein 5'UTR reporter, inhibitor activity; in the data active = inhibition above about 60%; inconclusive = no clear call, values can overlap the other calls;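 note: H4 neuroglioblastoma cells stably carrying SNCA 5'UTR luciferase fusion; 0% = DMSO wells and 100% = positive control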
Mdm2 MdmX conf: human Mdm2/MdmX binding inhibition, confirmed | shares compounds with Mdm2 MdmX PPI | luminescent assay | inhibition, % at 8 µM | actives 55% (n = 10,000) | AID 489028; in the data active = inhibition above about 40%
FLuc counter: full-length luciferase inhibition in Mdm2/MdmX counter-screen | inhibition, % at 8 µM | SaOS-2 full-length luciferase counterscreen, luminescence | AID 504607 | actives 77% (n = 6,200) | shares compounds with Mdm2 MdmX PPI;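 active = mean inhibition at 8 µM reaching about 37%, which flags the compound as non-specific, limit read from the data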;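 note: p53-null SaOS-2 cells with luciferase driven by a doxycycline-inducible promoter; compound on cells about two nights before reading with doxycycline added after day one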
Active calls of the source: *; u = inconclusive; x = no result shown; ! = not active in a repeat. In the library only some 5.4% were active in any assay of this set; here they are far more common.

SMILES	SKKanGAS inh	CSC inhib	T cruzi inh	Mdm2 MdmX PPI	aSyn UTR inh	Mdm2 MdmX conf	FLuc counter
COc1cccc(C(=O)N2CCN(Cc3ccccc3C(F)(F)F)CC2)c1	-2	1	5	4	9	x	x
C/C(=N\NC(=O)c1ccc(Cl)c(Cl)c1)c1ccccn1	92*	81*	60*	83*	28	81*	26
CSc1c(CC(=O)Nc2ccc(F)cc2)n(Cc2ccccc2)c2ccccc12	5	1	30	86*	-29	18	x
Cn1c(C(=O)N2CCCCCC2)cc2c(=O)n(C)c3ccccc3c21	-10	6	5	13	-9	x	x
O=C(NNc1ccc(F)cc1F)c1c(F)cccc1Cl	5	1	5	1	2	x	x
NC1=NC[C@H](Cc2ccc(O)cc2)N1CCc1cc(C(F)(F)F)cc(C(F)(F)F)c1	5	-27	7	-9	-15	x	x
O=C(CCl)Nc1cn(-c2ccccc2)nc1-c1ccc(F)cc1	-1	7	-16	86*	-19	44*	33
CC(=O)c1cccc(NC(=O)Nc2ccc(C(=O)N3CCCC3)cc2)c1	1	-2	-29	52*	-37	37	x
O=C(N[C@H]1C/C=C\C[C@H](CC(=O)N(CCO)Cc2ccccc2)C(=O)N[C@@H](c2ccccc2)COC1=O)OCC1c2ccccc2-c2ccccc21	x	x	x	9	x	x	x
CC(C)=CCc1c(O)cc2oc3c(CC=C(C)C)c(O)c(O)c(CC=C(C)C)c3c(=O)c2c1O	101*	3	40	100*	62*	43*	47*
O=C(CCS(=O)(=O)c1ccccc1)Nc1nc(-c2cccs2)cs1	-8	27	-125	97*	-15	47*	51*
COc1cc(OC)c2c(-c3ccccc3)cc(=O)oc2c1	-4	-6	0	28	-13	x	x
CNC(=S)N1CCN(CCNC2=CC(=O)CC(C)(C)C2)CC1	13	-2	-4	12	-19	x	x
Nc1nc(N)nc(-c2cc(O)ccc2O)n1	x	-8	x	88*	x	95*	55*
CCCN(Cc1nc2cc(Cl)ccc2c(=O)[nH]1)C(=O)c1ccc(S(=O)(=O)N2CCCC2)cc1	x	x	x	16	x	x	x
Fc1cccc(NC(=S)NCc2ccc(Cl)cc2)c1	6	7	0	-43	15	x	x
CC(C)=CCc1c2c(c(O)c3c(=O)c4c(oc13)-c1cc(O)c(O)cc1OC4C=C(C)C)C=CC(C)(C)O2 (stereo not given)	93*	-10	-9	83*	-3	42*	34
Cc1ccc(CNC(=O)c2ccc(N3CCC4(CC3)CC(c3ccccc3)=NO4)c(NC(=O)c3ccc(Cl)c([N+](=O)[O-])c3)c2)cc1	13	-5	26	2	16	x	x
CN(C(=O)COC(=O)CCC(=O)c1ccc(F)cc1)C1CCCCC1	x	-20	x	-8	x	x	x
Nc1ncnc2c1ncn2CCOc1ccccc1	-3	-21	8	59*	-8	7	x
CCN(C[C@H]1N[C@@](CC)(C(=O)OC)[C@H]2C(=O)N(Cc3ccccc3)C(=O)[C@@H]12)S(=O)(=O)c1ccc(-c2ccccc2)cc1	x	x	x	80*	x	79*	34
Cc1ccc(C2=NN(C(=O)CSc3nccn3C)C(c3ccco3)C2)cc1 (stereo not given)	49	-4	3	65*	-29	57*	68*
Cc1c(C(=O)O)c(C(=O)O)nc2ccc(N3CCOCC3)cc12	0	1	-10	-14	21	x	x
CC(=O)Nc1ccc(C(=O)NC2CCSc3ccccc32)cc1 (stereo not given)	6	3	-7	-10	-9	x	x
Cc1noc(C)c1NC(=O)N(C)C[C@H]1Oc2ccc(NC(=O)NC3CCCCC3)cc2C(=O)N([C@H](C)CO)C[C@@H]1C	x	x	x	25	x	x	x
SMILES	SKKanGAS inh	CSC inhib	T cruzi inh	Mdm2 MdmX PPI	aSyn UTR inh	Mdm2 MdmX conf	FLuc counter
c1ccc([C@H]2CNCCN2CCc2cccc3ccccc23)cc1	x	25	x	57*	x	22	x
COc1cc(-c2nnc(SCC(=O)N3c4ccccc4Sc4ccccc43)o2)cc(OC)c1OC	10	65	42	38	32	x	x
Cc1cccc(N2CCN(C(=O)c3cc4c(=O)n(C)c5ccccc5c4n3C)CC2C)c1 (stereo not given)	6	10	19	52*	-9	17	x
COc1ccc(NC(=O)c2oc3ccc(S(=O)(=O)N4CCC5(CC4)OCCO5)cc3c2C)cc1	7	0	-1	71*	-44	35	x
CN(C)S(=O)(=O)c1ccc(N2CCCC2)c(C(=O)NCC2COc3ccccc3O2)c1 (stereo not given)	2	-9	2	-10	6	x	x
CC(C)(C)C(=O)N(Cc1ccc(Cl)cc1)c1cnccn1	-5	1	18	8	4	x	x
CCn1nc(C)c(CN2CCC(C(=O)Nc3cccc(-c4cccc(Cl)c4)c3)CC2)c1C	-2	64	-8	80*	-17	40*	62*
Cc1cc2nc(-c3ccc(SCC(=O)NC(C)C)nc3)[nH]c2cc1C	5	-2	5	-52	-134	x	x
N#Cc1c([N+](=O)[O-])cc([N+](=O)[O-])cc1S(=O)(=O)Cc1ccccc1	x	125*	x	98*	x	96*	0
CC(=O)N/C(=C\c1ccccc1)C(=O)OCC(=O)Nc1ccc(C)c(S(=O)(=O)N(C)C)c1	x	-12	x	28	x	x	x
CN(C)S(=O)(=O)c1cccc(NC(=O)c2cc(-c3cccs3)nn2-c2cccc(Cl)c2)c1	8	34	35	50*	17	58*	65*
O=C(Cc1n[nH]c(=O)c2ccccc12)OCc1c(Cl)cccc1Cl	-11	32	-4	57*	-44	55*	62*
NC1=NC[C@H](Cc2ccc(O)cc2)N1CCCCC1CCCCC1	21	-26	60*	50*	-7	17	x
O=C(NC1CCCCCC1)c1cc(-c2ccccn2)nc2ccccc12	-1	x	5	-10	-1	x	x
COC(=O)CCSc1nc(N2CCOCC2)c2c(c1C#N)CC(C)(C)OC2	5	-13	-42	5	11	x	x
CN1c2ccccc2C(C)(C)C12C=Nc1c(cc(N3CCOCC3)c3ccccc13)O2 (stereo not given)	24	x	33	59*	29	14	x
O=C(CC(C(=O)N1CCc2ccccc21)n1ccnc1)NCc1ccccc1 (stereo not given)	4	-9	23	29	-33	x	x
CN(C)C(CNC(=O)c1cc(S(=O)(=O)N2CCOCC2)ccc1F)c1cccs1 (stereo not given)	x	-11	x	19	x	x	x
CC(=O)O[C@@H]1C[C@H]2C(C)(C)C(=O)C=C[C@]2(C)[C@H]2CC[C@@]3(C)[C@H](c4ccoc4)OC(=O)[C@H]4O[C@]43[C@@]21C	7	17	32	98*	16	71*	34
O=C(CCNS(=O)(=O)c1ccccc1F)N1CCN(Cc2ccccc2)CC1	20	-13	-11	9	-4	x	x
Cn1c(SCC(=O)Nc2ccc(F)cc2)nc2c([nH]c3ccccc32)c1=O	-15	15	-26	91*	16	46*	90*
